“And” between values parts separate entries of the source, which are not always exact repeats. Identical values can stand only once.
Key:
Fibroblast = test: Multiplex assay against human fibroblast; type: toxicity, cell-based; conditions: number of replicates 2
Method in brief: (§1)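 Live cells were stained at seeding with Hoechst33342, BioTracker Green Microtubule Cytoskeleton Dye, MitoTracker Red and Annexin V Alexa Fluor 680. Following compound addition, they were imaged on a CQ1 microscope at 37°C and 5% CO2 and gated by CellPathfinder machine learning into Hoechst high-intensity objects or normal cells, with normal cells split into healthy, pyknosed or fragmented nuclei and pyknosed cells into mitotic or apoptotic. Tubulin, mitochondrial-mass and membrane-permeability phenotypes are per cents of healthy-nucleus cells.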

HEK-293T = test: Multiplex assay against HEK293T; type: toxicity, cell-based; conditions: human, number of replicates 2; method in brief: as §1
[1] = 12 h, 1 µM, compound concentration 1 uM
[2] = 12 h, 10 µM, compound concentration 10 uM
[3] = 24 h, 1 µM, compound concentration 1 uM
[4] = 24 h, 10 µM, compound concentration 10 uM
[5] = 48 h, 1 µM, compound concentration 1 uM
[6] = 48 h, 10 µM, compound concentration 10 uM

Cc1cc(-c2cnc(N)c3c(-c4ccc5scnc5c4)csc23)n(C)n1
Population Apoptotic (%) (Fibroblast; [1]): 48% and 40% | Population Fragmented Nuclei (%) (Fibroblast; [1]): 9% and 10% | Population Healthy Nuclei (%) (Fibroblast; [1]): 77% and 62% | Population Hoechst High Intensity Objects (%) (Fibroblast; [1]): 0% | Population Membrane Permeable-Phenotype (%) (Fibroblast; [1]): 4% and 10% | Population Mitochondria Different-Phenotype (%) (Fibroblast; [1]): 0% and 2% | Population Mitotic Cells (%) (Fibroblast; [1]): 51% and 60% | Population Normal (%) (Fibroblast; [1]): 100% | Population Pyknosed Nuclei (%) (Fibroblast; [1]): 12% and 26% | Population Tubulin-Different-Phenotype (%) (Fibroblast; [1]): 14% and 15% | Total Cell Count (Fibroblast; [1]): 224 and 187 | Population Apoptotic (%) (Fibroblast; [2]): 66% and 51% | Population Fragmented Nuclei (%) (Fibroblast; [2]): 23% | Population Healthy Nuclei (%) (Fibroblast; [2]): 61% and 62% | Population Hoechst High Intensity Objects (%) (Fibroblast; [2]): 0% | Population Membrane Permeable-Phenotype (%) (Fibroblast; [2]): 12% and 20% | Population Mitochondria Different-Phenotype (%) (Fibroblast; [2]): 2% and 0% | Population Mitotic Cells (%) (Fibroblast; [2]): 33% and 48% | Population Normal (%) (Fibroblast; [2]): 99% and 100% | Population Pyknosed Nuclei (%) (Fibroblast; [2]): 15% and 14% | Population Tubulin-Different-Phenotype (%) (Fibroblast; [2]): 76% and 56% | Total Cell Count (Fibroblast; [2]): 240 and 224 | Population Apoptotic (%) (Fibroblast; [3]): 50% and 60% | Population Fragmented Nuclei (%) (Fibroblast; [3]): 13% and 10% | Population Healthy Nuclei (%) (Fibroblast; [3]): 75% and 64% | Population Hoechst High Intensity Objects (%) (Fibroblast; [3]): 0% | Population Membrane Permeable-Phenotype (%) (Fibroblast; [3]): 1% and 6% | Population Mitochondria Different-Phenotype (%) (Fibroblast; [3]): 0% and 3% | Population Mitotic Cells (%) (Fibroblast; [3]): 50% and 39% | Population Normal (%) (Fibroblast; [3]): 100% | Population Pyknosed Nuclei (%) (Fibroblast; [3]): 11% and 25% | Population Tubulin-Different-Phenotype (%) (Fibroblast; [3]): 10% and 13% | Total Cell Count (Fibroblast; [3]): 253 and 187 | Population Apoptotic (%) (Fibroblast; [4]): 68% and 59% | Population Fragmented Nuclei (%) (Fibroblast; [4]): 27% | Population Healthy Nuclei (%) (Fibroblast; [4]): 62% and 60% | Population Hoechst High Intensity Objects (%) (Fibroblast; [4]): 0% | Population Membrane Permeable-Phenotype (%) (Fibroblast; [4]): 10% and 15% | Population Mitochondria Different-Phenotype (%) (Fibroblast; [4]): 1% | Population Mitotic Cells (%) (Fibroblast; [4]): 32% and 40% | Population Normal (%) (Fibroblast; [4]): 100% | Population Pyknosed Nuclei (%) (Fibroblast; [4]): 9% and 12% | Population Tubulin-Different-Phenotype (%) (Fibroblast; [4]): 74% and 46% | Total Cell Count (Fibroblast; [4]): 254 and 259 | Population Apoptotic (%) (Fibroblast; [5]): 71% and 61% | Population Fragmented Nuclei (%) (Fibroblast; [5]): 10% and 14% | Population Healthy Nuclei (%) (Fibroblast; [5]): 83% and 67% | Population Hoechst High Intensity Objects (%) (Fibroblast; [5]): 0% | Population Membrane Permeable-Phenotype (%) (Fibroblast; [5]): 4% and 9% | Population Mitochondria Different-Phenotype (%) (Fibroblast; [5]): 1% and 3% | Population Mitotic Cells (%) (Fibroblast; [5]): 28% and 38% | Population Normal (%) (Fibroblast; [5]): 100% | Population Pyknosed Nuclei (%) (Fibroblast; [5]): 6% and 17% | Population Tubulin-Different-Phenotype (%) (Fibroblast; [5]): 8% and 13% | Total Cell Count (Fibroblast; [5]): 221 and 189 | Population Apoptotic (%) (Fibroblast; [6]): 66% and 72% | Population Fragmented Nuclei (%) (Fibroblast; [6]): 31% and 29% | Population Healthy Nuclei (%) (Fibroblast; [6]): 59% and 61% | Population Hoechst High Intensity Objects (%) (Fibroblast; [6]): 0% | Population Membrane Permeable-Phenotype (%) (Fibroblast; [6]): 6% and 9% | Population Mitochondria Different-Phenotype (%) (Fibroblast; [6]): 1% | Population Mitotic Cells (%) (Fibroblast; [6]): 33% and 27% | Population Normal (%) (Fibroblast; [6]): 100% | Population Pyknosed Nuclei (%) (Fibroblast; [6]): 9% and 8% | Population Tubulin-Different-Phenotype (%) (Fibroblast; [6]): 71% and 54% | Total Cell Count (Fibroblast; [6]): 257 and 251 | Population Apoptotic (%) (HEK-293T; [1]): 53% and 52% | Population Fragmented Nuclei (%) (HEK-293T; [1]): 5% and 2% | Population Healthy Nuclei (%) (HEK-293T; [1]): 81% and 85% | Population Hoechst High Intensity Objects (%) (HEK-293T; [1]): 7% and 6% | Population Membrane Permeable-Phenotype (%) (HEK-293T; [1]): 3% and 1% | Population Mitochondria Different-Phenotype (%) (HEK-293T; [1]): 21% and 11% | Population Mitotic Cells (%) (HEK-293T; [1]): 46% and 47% | Population Normal (%) (HEK-293T; [1]): 92% and 93% | Population Pyknosed Nuclei (%) (HEK-293T; [1]): 13% and 11% | Population Tubulin-Different-Phenotype (%) (HEK-293T; [1]): 61% and 56% | Total Cell Count (HEK-293T; [1]): 648 and 641 | Population Apoptotic (%) (HEK-293T; [2]): 45% and 68% | Population Fragmented Nuclei (%) (HEK-293T; [2]): 4% and 3% | Population Healthy Nuclei (%) (HEK-293T; [2]): 77% and 84% | Population Hoechst High Intensity Objects (%) (HEK-293T; [2]): 17% and 13% | Population Membrane Permeable-Phenotype (%) (HEK-293T; [2]): 4% and 2% | Population Mitochondria Different-Phenotype (%) (HEK-293T; [2]): 59% and 57% | Population Mitotic Cells (%) (HEK-293T; [2]): 54% and 31% | Population Normal (%) (HEK-293T; [2]): 82% and 86% | Population Pyknosed Nuclei (%) (HEK-293T; [2]): 17% and 12% | Population Tubulin-Different-Phenotype (%) (HEK-293T; [2]): 92% and 91% | Total Cell Count (HEK-293T; [2]): 429 and 378 | Population Apoptotic (%) (HEK-293T; [3]): 49% and 53% | Population Fragmented Nuclei (%) (HEK-293T; [3]): 7% and 6% | Population Healthy Nuclei (%) (HEK-293T; [3]): 85% and 86% | Population Hoechst High Intensity Objects (%) (HEK-293T; [3]): 8% and 9% | Population Membrane Permeable-Phenotype (%) (HEK-293T; [3]): 3% and 1% | Population Mitochondria Different-Phenotype (%) (HEK-293T; [3]): 10% and 4% | Population Mitotic Cells (%) (HEK-293T; [3]): 50% and 46%

From ChEMBL document CHEMBL5303300, “EUbOPEN Chemogenomics Library - Multiplex” (2023)
